Laboratory results published in ChEMBL document CHEMBL1142626, “Insecticidal and mutagenic evaluation of two annonaceous acetogenins” (J Nat Prod, 2000).

Key:
Salmonella typhimurium [1] = assay: Mutagenic activity in Salmonella Typhimurium TA100 assessed as number of revertants at 10 ug/plate in absence of Wistar rat S9 liver homogenate; type: toxicity, organism-based; conditions: salmonella enterica subsp. enterica serovar typhimurium
In short: (§1)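 Salmonella/microsome plate test, with or without S9 from livers of male Wistar rats (~200 g). Strain markers and spontaneous revertant counts were routinely verified. Revertants are reported as mean ± standard error of triplicate plates. Strain-specific positive controls were used, with 2-aminoanthracene for all strains when S9 was present.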

Salmonella typhimurium [2] = assay: Mutagenic activity in Salmonella Typhimurium TA100 assessed as number of revertants at 20 ug/plate in absence of Wistar rat S9 liver homogenate; type: toxicity, organism-based; conditions: salmonella enterica subsp. enterica serovar typhimurium; in short: as §1
Salmonella typhimurium [3] = assay: Mutagenic activity in Salmonella Typhimurium TA100 assessed as number of revertants at 50 ug/plate in absence of Wistar rat S9 liver homogenate; type: toxicity, organism-based; conditions: salmonella enterica subsp. enterica serovar typhimurium; in short: as §1
Salmonella typhimurium [4] = assay: Mutagenic activity in Salmonella Typhimurium TA100 assessed as number of revertants at 100 ug/plate in absence of Wistar rat S9 liver homogenate; type: toxicity, organism-based; conditions: salmonella enterica subsp. enterica serovar typhimurium; in short: as §1
Salmonella typhimurium [5] = assay: Mutagenic activity in Salmonella Typhimurium TA100 assessed as number of revertants at 0.01 ug/plate in presence of Wistar rat S9 liver homogenate; type: toxicity, organism-based, Liver S9 fraction; conditions: salmonella enterica subsp. enterica serovar typhimurium; in short: as §1
Salmonella typhimurium [6] = assay: Mutagenic activity in Salmonella Typhimurium TA100 assessed as number of revertants at 0.1 ug/plate in presence of Wistar rat S9 liver homogenate; type: toxicity, organism-based, Liver S9 fraction; conditions: salmonella enterica subsp. enterica serovar typhimurium; in short: as §1
Salmonella typhimurium [7] = assay: Mutagenic activity in Salmonella Typhimurium TA100 assessed as number of revertants at 1 ug/plate in presence of Wistar rat S9 liver homogenate; type: toxicity, organism-based, Liver S9 fraction; conditions: salmonella enterica subsp. enterica serovar typhimurium; in short: as §1
Salmonella typhimurium [8] = assay: Mutagenic activity in Salmonella Typhimurium TA100 assessed as number of revertants at 10 ug/plate in presence of Wistar rat S9 liver homogenate; type: toxicity, organism-based, Liver S9 fraction; conditions: salmonella enterica subsp. enterica serovar typhimurium; in short: as §1
Salmonella typhimurium [9] = assay: Mutagenic activity in Salmonella Typhimurium TA100 assessed as number of revertants at 20 ug/plate in presence of Wistar rat S9 liver homogenate; type: toxicity, organism-based, Liver S9 fraction; conditions: salmonella enterica subsp. enterica serovar typhimurium; in short: as §1
Salmonella typhimurium [10] = assay: Mutagenic activity in Salmonella Typhimurium TA100 assessed as number of revertants at 50 ug/plate in presence of Wistar rat S9 liver homogenate; type: toxicity, organism-based, Liver S9 fraction; conditions: salmonella enterica subsp. enterica serovar typhimurium; in short: as §1
Salmonella typhimurium [11] = assay: Mutagenic activity in Salmonella Typhimurium TA102 assessed as number of revertants at 0.01 ug/plate in absence of Wistar rat S9 liver homogenate; type: toxicity, organism-based; conditions: salmonella enterica subsp. enterica serovar typhimurium; in short: as §1
Salmonella typhimurium [12] = assay: Mutagenic activity in Salmonella Typhimurium TA102 assessed as number of revertants at 0.1 ug/plate in absence of Wistar rat S9 liver homogenate; type: toxicity, organism-based; conditions: salmonella enterica subsp. enterica serovar typhimurium; in short: as §1
Salmonella typhimurium [13] = assay: Mutagenic activity in Salmonella Typhimurium TA102 assessed as number of revertants at 1 ug/plate in absence of Wistar rat S9 liver homogenate; type: toxicity, organism-based; conditions: salmonella enterica subsp. enterica serovar typhimurium; in short: as §1
Salmonella typhimurium [14] = assay: Mutagenic activity in Salmonella Typhimurium TA102 assessed as number of revertants at 10 ug/plate in absence of Wistar rat S9 liver homogenate; type: toxicity, organism-based; conditions: salmonella enterica subsp. enterica serovar typhimurium; in short: as §1
Salmonella typhimurium [15] = assay: Mutagenic activity in Salmonella Typhimurium TA102 assessed as number of revertants at 20 ug/plate in absence of Wistar rat S9 liver homogenate; type: toxicity, organism-based; conditions: salmonella enterica subsp. enterica serovar typhimurium; in short: as §1
Salmonella typhimurium [16] = assay: Mutagenic activity in Salmonella Typhimurium TA102 assessed as number of revertants at 50 ug/plate in absence of Wistar rat S9 liver homogenate; type: toxicity, organism-based; conditions: salmonella enterica subsp. enterica serovar typhimurium; in short: as §1
Salmonella typhimurium [17] = assay: Mutagenic activity in Salmonella Typhimurium TA102 assessed as number of revertants at 100 ug/plate in absence of Wistar rat S9 liver homogenate; type: toxicity, organism-based; conditions: salmonella enterica subsp. enterica serovar typhimurium; in short: as §1
Salmonella typhimurium [18] = assay: Mutagenic activity in Salmonella Typhimurium TA102 assessed as number of revertants at 0.01 ug/plate in presence of Wistar rat S9 liver homogenate; type: toxicity, organism-based, Liver S9 fraction; conditions: salmonella enterica subsp. enterica serovar typhimurium; in short: as §1
Salmonella typhimurium [19] = assay: Mutagenic activity in Salmonella Typhimurium TA102 assessed as number of revertants at 1 ug/plate in presence of Wistar rat S9 liver homogenate; type: toxicity, organism-based, Liver S9 fraction; conditions: salmonella enterica subsp. enterica serovar typhimurium; in short: as §1
Salmonella typhimurium [20] = assay: Mutagenic activity in Salmonella Typhimurium TA102 assessed as number of revertants at 10 ug/plate in presence of Wistar rat S9 liver homogenate; type: toxicity, organism-based, Liver S9 fraction; conditions: salmonella enterica subsp. enterica serovar typhimurium; in short: as §1
Salmonella typhimurium [21] = assay: Mutagenic activity in Salmonella Typhimurium TA102 assessed as number of revertants at 20 ug/plate in presence of Wistar rat S9 liver homogenate; type: toxicity, organism-based, Liver S9 fraction; conditions: salmonella enterica subsp. enterica serovar typhimurium; in short: as §1
Salmonella typhimurium [22] = assay: Mutagenic activity in Salmonella Typhimurium TA102 assessed as number of revertants at 50 ug/plate in presence of Wistar rat S9 liver homogenate; type: toxicity, organism-based, Liver S9 fraction; conditions: salmonella enterica subsp. enterica serovar typhimurium; in short: as §1
Salmonella typhimurium [23] = assay: Mutagenic activity in Salmonella Typhimurium TA102 assessed as number of revertants at 100 ug/plate in presence of Wistar rat S9 liver homogenate; type: toxicity, organism-based, Liver S9 fraction; conditions: salmonella enterica subsp. enterica serovar typhimurium; in short: as §1
Salmonella typhimurium [24] = assay: Mutagenic activity in Salmonella Typhimurium TA98 assessed as number of revertants at 0.01 ug/plate in absence of Wistar rat S9 liver homogenate; type: toxicity, organism-based; conditions: salmonella enterica subsp. enterica serovar typhimurium; in short: as §1
Spodoptera littoralis = assay: Antifeedant effect against Spodoptera littoralis assessed as feeding reduction at 100 ug/cm2 relative to control; type: functional; set-up: scale not given: the % may be the effect or the level left
In short: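 Choice test on leaf disks using adult L. decemlineata or newly emerged fifth-instar S. littoralis larvae. Five to 10 plates per treatment, three insects each. Uneaten leaf-disk area was measured by scanner. %FR = [1 − (treatment/control consumption)] × 100 per arena. Where FR exceeded 50%, EC50 was taken from linear regression of %FR on log dose.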

CCCCCC[C@H](O)CCC[C@H](O)[C@H]1CC[C@H]([C@H]2CC[C@H]([C@H](O)CCCCCCCCCCCCC3=C[C@H](C)OC3=O)O2)O1 [SQUAMOCIN]
Activity (Salmonella typhimurium [1]): 69 | Activity (Salmonella typhimurium [2]): 68 | Activity (Salmonella typhimurium [3]): 39 | Activity (Salmonella typhimurium [4]): 21 | Activity (Salmonella typhimurium [5]): 147 | Activity (Salmonella typhimurium [6]): 137 | Activity (Salmonella typhimurium [7]): 138 | Activity (Salmonella typhimurium [8]): 142 | Activity (Salmonella typhimurium [9]): 135 | Activity (Salmonella typhimurium [10]): 118 | Activity (Salmonella typhimurium [11]): 259 | Activity (Salmonella typhimurium [12]): 243 | Activity (Salmonella typhimurium [13]): 182 | Activity (Salmonella typhimurium [14]): 108 | Activity (Salmonella typhimurium [15]): 98 | Activity (Salmonella typhimurium [16]): 93 | Activity (Salmonella typhimurium [17]): 80 | Activity (Salmonella typhimurium [18]): 414 | Activity (Salmonella typhimurium [19]): 422 | Activity (Salmonella typhimurium [20]): 419 | Activity (Salmonella typhimurium [21]): 139 | Activity (Salmonella typhimurium [22]): 99 | Activity (Salmonella typhimurium [23]): 88 | Activity (Salmonella typhimurium [24]): 27 | Activity (Spodoptera littoralis): <40%
